Series [1] concerns the target T1, Amine oxidase [flavin-containing] B (Homo sapiens, UniProt P27338).
T1 sequence (P27338 whole entry): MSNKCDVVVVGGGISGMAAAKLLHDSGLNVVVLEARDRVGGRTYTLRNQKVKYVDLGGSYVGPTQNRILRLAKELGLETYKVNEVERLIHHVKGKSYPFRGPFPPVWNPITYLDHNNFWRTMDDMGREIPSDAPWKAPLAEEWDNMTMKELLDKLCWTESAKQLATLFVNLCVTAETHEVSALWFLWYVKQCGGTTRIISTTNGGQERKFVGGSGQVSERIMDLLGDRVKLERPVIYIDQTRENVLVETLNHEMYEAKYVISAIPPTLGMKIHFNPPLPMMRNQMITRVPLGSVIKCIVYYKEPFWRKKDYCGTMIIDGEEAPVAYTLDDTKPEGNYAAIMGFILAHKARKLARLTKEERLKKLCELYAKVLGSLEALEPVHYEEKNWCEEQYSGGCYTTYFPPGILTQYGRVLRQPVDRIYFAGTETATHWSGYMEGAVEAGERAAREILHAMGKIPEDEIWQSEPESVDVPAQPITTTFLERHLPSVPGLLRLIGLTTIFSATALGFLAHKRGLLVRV
The series is described as follows: Inhibition of recombinant human MAO-B assessed as oxidation of kynuramine to 4-hydroxyquinoline after 20 mins by spectrofluorometric analysis. An outline of the steps:
(§1)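 Enzyme from insect-cell microsomes expressing recombinant human MAO-A or MAO-B, at 0.0075 mg protein/mL, in 100 mM potassium phosphate pH 7.4 made isotonic with 20.2 mM KCl, with 4% DMSO. Kynuramine was 45 µM for MAO-A and 30 µM for MAO-B. Inhibitor range 0-100 µM, six log-spaced concentrations. Incubated 20 min at 37 °C, stopped with 2N NaOH and centrifuged. 4-Hydroxyquinoline read by fluorescence (ex 310/em 400 nm) against a calibration curve. One-site competition fit; three experiments, mean ± SD.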

Series [2] has as its target T2, Amine oxidase [flavin-containing] A (Homo sapiens, UniProt P21397).
T2 sequence (P21397 whole entry): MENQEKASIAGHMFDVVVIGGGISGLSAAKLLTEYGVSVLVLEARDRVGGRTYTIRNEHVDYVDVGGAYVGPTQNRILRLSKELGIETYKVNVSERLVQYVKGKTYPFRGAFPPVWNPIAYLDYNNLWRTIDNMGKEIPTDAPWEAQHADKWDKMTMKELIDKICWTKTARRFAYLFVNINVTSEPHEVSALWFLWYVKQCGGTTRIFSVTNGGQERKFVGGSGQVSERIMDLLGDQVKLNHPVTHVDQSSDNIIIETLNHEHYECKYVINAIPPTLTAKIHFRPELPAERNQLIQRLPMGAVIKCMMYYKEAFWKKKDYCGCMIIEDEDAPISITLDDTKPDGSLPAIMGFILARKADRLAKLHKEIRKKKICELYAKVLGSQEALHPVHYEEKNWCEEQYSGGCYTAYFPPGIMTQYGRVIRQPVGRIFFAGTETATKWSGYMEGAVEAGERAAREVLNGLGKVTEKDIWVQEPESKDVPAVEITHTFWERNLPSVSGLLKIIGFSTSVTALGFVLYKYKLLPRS
The series is described as follows: Inhibition of recombinant human MAO-A assessed as oxidation of kynuramine to 4-hydroxyquinoline after 20 mins by spectrofluorometric analysis. Summed up: as §1

Series [3] deals with T1, Amine oxidase [flavin-containing] B. The series is described as follows: Reversible inhibition of recombinant human MAO-B assessed as oxidation of kynuramine to 4-hydroxyquinoline at IC50 to 2 times IC50 up to 60 mins by spectrofluorometric analysis. The following applies: 1 h.
Series [4] has the same target. The series can be described thus: Competitive inhibition of recombinant human MAO-B using kynuramine as substrate by Lineweaver-Burk plot analysis.
For series [5] the target is unchanged. The series is described as follows: Mixed type inhibition of recombinant human MAO-B using kynuramine as substrate by Lineweaver-Burk plot analysis.

Take `C/C(=N\Nc1nc(-c2ccccc2)cs1)c1cccnc1`: the IC50 (in general, the point on the concentration scale where inhibition reaches its midpoint) in series [1] (read-out: IC50) was 944 nM; in series [2] (read-out: IC50), 21.3 µM.
On to `C/C(=N/Nc1nc(C)cs1)c1ccncc1`, for which the IC50 entry in series [1] and in series [2] was “Not Active” in each case.
On to `C/C(=N/Nc1nc(-c2ccccc2)cs1)c1ccncc1`, for which the IC50 in series [1] (read-out: IC50) amounted to 13 nM; in series [2] (read-out: IC50), 2.67 µM. Also, the “inhibition (INH)” value in series [3] and in series [4] was “Active” throughout.
Take `C/C(=N\Nc1nc(C)cs1)c1ccccn1`: the IC50 result in series [1] and in series [2] was “Not Active” each time.
As for `C/C(=N\Nc1nc(-c2ccccc2)cs1)c1ccccn1`, the IC50 in series [1] (read-out: IC50) was 3840 nM; in series [2] (read-out: IC50) it was 16.6 µM.
Taken in the same sequence, the figures for `C/C(=N\Nc1nc(C)cs1)c1cccnc1` were 13600 nM and 6.91 µM.
Turning to `CCOC(=O)c1csc(N/N=C(\C)c2cccnc2)n1`, the IC50 in series [1] (read-out: IC50) came to 72.2 nM; in series [2] (read-out: IC50), 6.57 µM. Also, the “inhibition (INH)” value in series [3] and in series [5] was “Active” in each case.
Consider `CCOC(=O)c1csc(N/N=C(\C)c2ccncc2)n1`, for which the IC50 came to 127 nM in series [1] (read-out: IC50) and 6.63 µM in series [2] (read-out: IC50). The “inhibition (INH)” value in series [3] and in series [4] was “Active” throughout.
On to `CCOC(=O)c1csc(N/N=C(\C)c2ccccn2)n1`, for which the IC50 entry in series [1] and in series [2] was “Not Active” throughout.

For the origin of these results see ChEMBL document CHEMBL2407071, “Exploring 4-substituted-2-thiazolylhydrazones from 2-, 3-, and 4-acetylpyridine as selective and reversible hMAO-B inhibitors” (Eur J Med Chem, 2013).
